Results: ChEMBL document CHEMBL4229460, “Design and biological evaluation of novel hybrids of 1, 5-diarylpyrazole and Chrysin for selective COX-2 inhibition” (Bioorg Med Chem, 2018)

Assays:
HeLa [1] = experiment: Induction of apoptosis in human HeLa cells assessed as early apoptotic cells at 5 uM after 12 hrs by Annexin-V-FITC/propidium iodide staining based flow cytometry (reference value: 1.24%); assay type: functional
Summary of the method: (§1)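 HeLa seeded at 2 × 10⁵ cells/well. Dose series was 0, 1.25, 2.5, 5 and 10 μM for 24 h; time course was 5 μM for 12, 24, 36 or 48 h. Trypsinized and washed in ice-cold PBS, then stained in binding buffer with Annexin V-FITC and PI for 10 min in the dark. Flow cytometry scored early (Annexin⁺/PI⁻) and late (Annexin⁺/PI⁺) apoptotic cells.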

HeLa [2] = experiment: Cell cycle arrest in human HeLa cells assessed as accumulation at S phase at 2.5 uM after 24 hrs by propidium iodide staining based flow cytometry (reference value: 18.16%); assay type: functional
HeLa [3] = experiment: Induction of apoptosis in human HeLa cells assessed as necrotic cells at 5 uM after 48 hrs by Annexin-V-FITC/propidium iodide staining based flow cytometry (reference value: 1.12%); assay type: functional
Summary of the method: (§2)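 HeLa cells in DMEM with 10% FBS, penicillin/streptomycin, 37 °C, 5% CO₂; seeded 2 × 10⁵ cells/well in six-well plates, treated at 0, 1.25, 2.5, 5 and 10 μM for 24 h, or at 5 μM for 12, 24, 36 or 48 h. Cells trypsinized, washed in ice-cold PBS, stained in binding buffer with Annexin V-FITC and PI for 10 min in the dark, then analyzed by flow cytometry.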

HeLa [4] = experiment: Induction of apoptosis in human HeLa cells assessed as late apoptotic cells at 2.5 uM after 24 hrs by Annexin-V-FITC/propidium iodide staining based flow cytometry (reference value: 1.72%); assay type: functional; summary of the method: as §1
HeLa [5] = experiment: Induction of apoptosis in human HeLa cells assessed as necrotic cells at 5 uM after 24 hrs by Annexin-V-FITC/propidium iodide staining based flow cytometry (reference value: 0.242 to 1.12%); assay type: functional; summary of the method: as §2
HeLa [6] = experiment: Induction of apoptosis in human HeLa cells assessed as early apoptotic cells at 5 uM after 48 hrs by Annexin-V-FITC/propidium iodide staining based flow cytometry (reference value: 1.24%); assay type: functional; summary of the method: as §1
HeLa [7] = experiment: Cell cycle arrest in human HeLa cells assessed as accumulation at G2/M phase at 10 uM after 24 hrs by propidium iodide staining based flow cytometry (reference value: 21.45%); assay type: functional
HeLa [8] = experiment: Disruption of mitochondrial membrane potential in human HeLa cells assessed as collapse of the mitochondrial membrane potential at 5 uM after 12 hrs by JC1 staining based flow cytometry (reference value: 0.768%); assay type: functional
HeLa [9] = experiment: Disruption of mitochondrial membrane potential in human HeLa cells assessed as intact mitochondrial membrane at 1.25 uM after 12 hrs by JC1 staining based flow cytometry (reference value: 99.2%); assay type: functional
A549 = experiment: Antiproliferative activity against human A549 cells after 48 hrs by MTT assay; assay type: functional, cell-based; conditions: A549, 48 h
Summary of the method: (§3)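 Cells kept in DMEM with 10% FBS, penicillin/streptomycin, 37 °C, 5% CO₂. Seeded at 5 × 10⁴ cells/well and allowed to adhere 12 h. Exposed to 0, 0.1, 1, 10 and 100 μM (final) for 48 h. Viability read by MTT reduction at OD 570 nm with 630 nm reference. IC50 reported as mean ± SD of three independent experiments.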

HeLa [10] = experiment: Cell cycle arrest in human HeLa cells assessed as accumulation at G1 phase at 2.5 uM after 24 hrs by propidium iodide staining based flow cytometry (reference value: 55.51%); assay type: functional
HeLa [11] = experiment: Induction of apoptosis in human HeLa cells assessed as necrotic cells at 1.25 uM after 24 hrs by Annexin-V-FITC/propidium iodide staining based flow cytometry (reference value: 0.242%); assay type: functional; summary of the method: as §1
HeLa [12] = experiment: Induction of apoptosis in human HeLa cells assessed as necrotic cells at 10 uM after 24 hrs by Annexin-V-FITC/propidium iodide staining based flow cytometry (reference value: 0.242%); assay type: functional; summary of the method: as §1
HeLa [13] = experiment: Disruption of mitochondrial membrane potential in human HeLa cells assessed as intact mitochondrial membrane at 10 uM after 12 hrs by JC1 staining based flow cytometry (reference value: 99.2%); assay type: functional
HeLa [14] = experiment: Induction of apoptosis in human HeLa cells assessed as early apoptotic cells at 1.25 uM after 24 hrs by Annexin-V-FITC/propidium iodide staining based flow cytometry (reference value: 2.98%); assay type: functional; summary of the method: as §1
HeLa [15] = experiment: Induction of apoptosis in human HeLa cells assessed as live cells at 5 uM after 36 hrs by Annexin-V-FITC/propidium iodide staining based flow cytometry (reference value: 95.1%); assay type: functional; summary of the method: as §1
HeLa [16] = experiment: Induction of apoptosis in human HeLa cells assessed as early apoptotic cells at 10 uM after 24 hrs by Annexin-V-FITC/propidium iodide staining based flow cytometry (reference value: 2.98%); assay type: functional; summary of the method: as §1
HeLa [17] = experiment: Cell cycle arrest in human HeLa cells assessed as accumulation at G1 phase after 24 hrs by propidium iodide staining based flow cytometry; assay type: functional
HeLa [18] = experiment: Cell cycle arrest in human HeLa cells assessed as accumulation at G2/M phase at 5 uM after 24 hrs by propidium iodide staining based flow cytometry (reference value: 21.45%); assay type: functional
HeLa [19] = experiment: Cell cycle arrest in human HeLa cells assessed as accumulation at G1 phase at 10 uM after 24 hrs by propidium iodide staining based flow cytometry (reference value: 55.51%); assay type: functional
HeLa [20] = experiment: Antiproliferative activity against human HeLa cells after 48 hrs by MTT assay; assay type: functional, cell-based
HeLa [21] = experiment: Induction of apoptosis in human HeLa cells assessed as live cells at 10 uM after 24 hrs by Annexin-V-FITC/propidium iodide staining based flow cytometry (reference value: 94.6%); assay type: functional; summary of the method: as §1
HeLa [22] = experiment: Cell cycle arrest in human HeLa cells assessed as accumulation at S phase at 5 uM after 24 hrs by propidium iodide staining based flow cytometry (reference value: 18.16%); assay type: functional
HeLa [23] = experiment: Disruption of mitochondrial membrane potential in human HeLa cells assessed as collapse of the mitochondrial membrane potential at 2.5 uM after 12 hrs by JC1 staining based flow cytometry (reference value: 0.768%); assay type: functional
Homo sapiens = species: Homo sapiens; experiment: Selectivity index, ratio of IC50 for COX1 (unknown origin) to ratio of IC50 for COX2 (unknown origin)
Summary of the method: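 Enzyme ELISA kit: COX-1 or COX-2 preincubated with compound at 0, 1, 10 or 100 μM for 10 min at 37 °C in 0.1 M Tris-HCl pH 8.0, 5 mM EDTA, 2 mM phenol, 1 μM heme. Started with 100 μM arachidonic acid for 2 min at 37 °C, stopped with 1 M HCl. PGH₂ reduced by stannous chloride; PGF2α read by enzyme immunoassay at 450 nm. Index taken as the ratio of the COX IC50 values.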

HeLa [24] = experiment: Disruption of mitochondrial membrane potential in human HeLa cells after 12 hrs by JC1 staining based flow cytometry; assay type: functional, cell-based
HeLa [25] = experiment: Induction of apoptosis in human HeLa cells assessed as necrotic cells at 5 uM after 36 hrs by Annexin-V-FITC/propidium iodide staining based flow cytometry (reference value: 1.12%); assay type: functional; summary of the method: as §2
B16-F10 = experiment: Antiproliferative activity against mouse B16F10 cells after 48 hrs by MTT assay; assay type: functional, cell-based; conditions: B16-F10, 48 h; summary of the method: as §3

COc1ccc(-c2cc(COC(=O)COc3cc(O)c4c(=O)cc(-c5ccccc5)oc4c3)nn2-c2ccc(C)cc2)cc1
Activity (HeLa [1]): 22.7%
Activity (HeLa [2]): 18.61%
Activity (HeLa [3]): 1.43%
Activity (HeLa [4]): 8.28%
Activity (HeLa [5]): 0.073 - 0.427%
Activity (HeLa [6]): 73.2%
Activity (HeLa [7]): 5.24%
Activity (HeLa [8]): 9.32%
Activity (HeLa [9]): 96.5%
IC50 (A549): 6.41 µM
Activity (HeLa [10]): 67.88%
Activity (HeLa [11]): 1.18%
Activity (HeLa [12]): 0.325%
Activity (HeLa [13]): 86.5%
Activity (HeLa [14]): 12.6%
Activity (HeLa [15]): 48.7%
Activity (HeLa [16]): 36.8%
Activity (HeLa [17]): Dose-dependent effect
Activity (HeLa [18]): 8.16%
Activity (HeLa [19]): 76.02%
IC50 (HeLa [20]): 1.12 µM
Activity (HeLa [21]): 51.4%
Activity (HeLa [22]): 15.67%
Activity (HeLa [23]): 5.61%
Ratio IC50 (Homo sapiens): 206
Activity (HeLa [24]): Dose-dependent effect
Activity (HeLa [25]): 2.08%
IC50 (B16-F10): 10.4 µM
